Measured values from ChEMBL document CHEMBL2069205 (Bioorg Med Chem Lett, 2012).

Legend:
[1] = target: T1, Potassium voltage-gated channel subfamily KQT member 1 (Homo sapiens, UniProt P51787); test: Activation of Kv7.1 channel expressed in CHO cells assessed as depolarization-induced […] after 3 mins by patch clamp assay; format: cell-based
T1 sequence (P51787 whole entry): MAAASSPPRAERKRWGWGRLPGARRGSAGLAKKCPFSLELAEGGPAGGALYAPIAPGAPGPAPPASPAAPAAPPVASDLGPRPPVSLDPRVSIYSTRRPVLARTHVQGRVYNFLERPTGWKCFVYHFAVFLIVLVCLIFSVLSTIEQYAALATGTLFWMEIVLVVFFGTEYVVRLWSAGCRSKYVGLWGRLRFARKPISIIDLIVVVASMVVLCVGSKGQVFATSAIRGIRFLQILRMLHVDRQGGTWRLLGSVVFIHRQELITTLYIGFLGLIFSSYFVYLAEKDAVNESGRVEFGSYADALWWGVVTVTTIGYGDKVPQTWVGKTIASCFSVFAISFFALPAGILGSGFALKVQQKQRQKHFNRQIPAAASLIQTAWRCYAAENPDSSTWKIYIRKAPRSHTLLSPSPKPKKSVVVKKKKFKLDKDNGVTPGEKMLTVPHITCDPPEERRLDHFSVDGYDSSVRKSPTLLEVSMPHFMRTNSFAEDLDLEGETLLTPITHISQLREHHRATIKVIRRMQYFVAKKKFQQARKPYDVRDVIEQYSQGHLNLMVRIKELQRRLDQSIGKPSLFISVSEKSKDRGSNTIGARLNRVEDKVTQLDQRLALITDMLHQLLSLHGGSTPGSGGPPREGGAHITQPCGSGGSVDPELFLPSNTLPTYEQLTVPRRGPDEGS
Method in brief: (§1)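 CHO cells stably expressing KCNQ1 were run by perforated (amphotericin B, 50 µg/ml) population patch clamp in pH 7.4 HEPES extracellular solution. Cells were held at −80 mV and stepped to +40 mV for 2000 ms. Current at the end of the step was taken before and after 3 min of compound, as percent change. Wells needed >30 MΩ seal and 0.6–0.8 nA minimum current. EC50s came from 8-point, threefold dilutions in duplicate.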

[2] = target: T1, Potassium voltage-gated channel subfamily KQT member 1; test: Activation of Kv7.1 channel expressed in CHO cells assessed as depolarization-induced […] after 3 mins by patch clamp assay relative to control; format: cell-based; conditions: 0.05 h, read-out: %max; method in brief: as §1
[3] = Intrinsic clearance in human liver microsomes; format: ADME, Microsome; conditions: read-out: CLH
Method in brief: (§2)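 Intrinsic clearance was measured in hepatic microsomes, and the data were used to predict hepatic clearance (CL_HEP).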

[4] = Intrinsic clearance in rat liver microsomes; format: ADME, Microsome; conditions: read-out: CLH; method in brief: as §2
[5] = target: T2, Potassium voltage-gated channel subfamily KQT member 4 (Homo sapiens, UniProt P56696); test: Activation of KCNQ4 channel expressed in CHO cells assessed as depolarization-induced […] after 3 mins by patch clamp assay relative to control; format: cell-based
T2 sequence (P56696 whole entry): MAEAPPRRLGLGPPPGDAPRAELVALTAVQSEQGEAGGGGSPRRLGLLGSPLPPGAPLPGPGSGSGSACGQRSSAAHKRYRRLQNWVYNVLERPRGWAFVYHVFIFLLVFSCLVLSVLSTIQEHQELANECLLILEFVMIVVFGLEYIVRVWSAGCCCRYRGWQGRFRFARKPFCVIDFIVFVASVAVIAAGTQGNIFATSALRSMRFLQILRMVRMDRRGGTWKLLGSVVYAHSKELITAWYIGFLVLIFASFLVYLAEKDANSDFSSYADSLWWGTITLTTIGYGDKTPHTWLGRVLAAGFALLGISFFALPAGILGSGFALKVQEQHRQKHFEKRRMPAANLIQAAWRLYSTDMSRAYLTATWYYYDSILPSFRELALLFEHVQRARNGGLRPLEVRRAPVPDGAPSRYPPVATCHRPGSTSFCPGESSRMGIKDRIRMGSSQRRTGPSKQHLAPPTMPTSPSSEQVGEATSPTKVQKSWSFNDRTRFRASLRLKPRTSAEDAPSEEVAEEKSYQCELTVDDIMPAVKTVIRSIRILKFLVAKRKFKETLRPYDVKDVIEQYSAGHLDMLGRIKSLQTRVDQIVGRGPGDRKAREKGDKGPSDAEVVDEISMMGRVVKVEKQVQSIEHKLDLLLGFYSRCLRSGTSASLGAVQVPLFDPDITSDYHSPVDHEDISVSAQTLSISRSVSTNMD
Method in brief: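 KCNQ4-expressing CHO cells were measured on the same perforated population patch-clamp platform. Cells were held at −70 mV and depolarized to +40 mV, with step current measured at +40 mV before and after 3 min of compound. Effect was calculated as percent change from the pre-compound current in the same well. The 8-point, threefold concentration series was run in duplicate.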

[6] = target: Cannabinoid receptor 1 (Homo sapiens) (UniProt P21554); test: Inhibition of human CB1 receptor at 10 uM
Method in brief: (§3)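 The Lead Profiling binding panel (68 GPCRs, ion channels and transporters) was run at a single point, reading percent inhibition.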

[7] = system: Liver microsomes; test: Drug metabolism in human liver microsomes assessed as methoxy-O-demethylation by mass spectrophotometry; format: ADME, Microsome
Method in brief: (§4)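 In vitro biotransformation in liver microsomes was examined, with primary metabolic pathways identified by mass spectrometry.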

[8] = target: T3, Adenosine receptor A3 (Homo sapiens) (UniProt P0DMS8); test: Inhibition of human adenosine A3 receptor at 10 uM; method in brief: as §3
T3 sequence (whole entry): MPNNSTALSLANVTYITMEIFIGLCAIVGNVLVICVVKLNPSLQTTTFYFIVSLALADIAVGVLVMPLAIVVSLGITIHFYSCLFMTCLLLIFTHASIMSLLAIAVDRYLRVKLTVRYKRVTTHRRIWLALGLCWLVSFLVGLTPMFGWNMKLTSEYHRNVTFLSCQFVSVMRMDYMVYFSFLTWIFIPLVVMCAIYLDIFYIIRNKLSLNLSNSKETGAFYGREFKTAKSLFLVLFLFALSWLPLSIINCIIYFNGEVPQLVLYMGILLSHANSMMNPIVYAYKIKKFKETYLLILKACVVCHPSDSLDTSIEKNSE

[9] = system: Plasma; test: Fraction unbound in human plasma; format: ADME, cell-free
Method in brief: (§5)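 Plasma protein binding was measured by rapid equilibrium dialysis, giving the unbound fraction.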

[10] = target: 5-hydroxytryptamine receptor 2B (Homo sapiens) (UniProt P41595); test: Inhibition of human 5HT2B receptor at 10 uM
Method in brief: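 Commercial lead-profiling binding panel of up to 68 GPCRs, ion channels and transporters; percent inhibition measured at a single concentration of 10 µM.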

[11] = system: Liver microsomes; test: Drug metabolism in human liver microsomes assessed as tolyl-oxidation by mass spectrophotometry; format: ADME, Microsome; method in brief: as §4
[12] = system: Plasma; test: Fraction unbound in rat plasma; format: ADME, cell-free; method in brief: as §5
[13] = target: Sodium-dependent dopamine transporter (Homo sapiens) (UniProt Q01959); test: Inhibition of human DAT at 10 uM; method in brief: as §3
[14] = target: Potassium voltage-gated channel subfamily KQT member 2 (Homo sapiens, UniProt O43526); test: Activation of KCNQ2 channel expressed in CHO cells assessed as depolarization-induced […] after 3 mins by patch clamp assay relative to control; format: cell-based
[15] = system: Liver microsomes; test: Drug metabolism in rat liver microsomes assessed as tolyl-oxidation by mass spectrophotometry; format: ADME, Microsome; method in brief: as §4
[16] = system: Liver microsomes; test: Drug metabolism in rat liver microsomes assessed as methoxy-O-demethylation by mass spectrophotometry; format: ADME, Microsome; method in brief: as §4

Chain of 5-hydroxytryptamine receptor 2B (Homo sapiens) (P41595 whole entry): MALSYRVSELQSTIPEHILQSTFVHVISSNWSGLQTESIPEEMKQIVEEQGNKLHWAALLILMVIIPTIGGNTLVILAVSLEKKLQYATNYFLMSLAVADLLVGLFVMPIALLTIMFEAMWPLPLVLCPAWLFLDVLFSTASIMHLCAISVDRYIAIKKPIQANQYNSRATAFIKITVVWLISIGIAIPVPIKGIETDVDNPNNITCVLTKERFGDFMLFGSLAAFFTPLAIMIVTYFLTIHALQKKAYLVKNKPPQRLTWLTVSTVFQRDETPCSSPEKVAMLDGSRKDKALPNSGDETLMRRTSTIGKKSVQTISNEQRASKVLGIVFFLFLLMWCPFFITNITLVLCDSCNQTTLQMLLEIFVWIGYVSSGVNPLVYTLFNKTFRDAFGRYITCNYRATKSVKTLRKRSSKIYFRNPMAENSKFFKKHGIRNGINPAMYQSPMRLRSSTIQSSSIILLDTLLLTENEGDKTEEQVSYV
Chain of Potassium voltage-gated channel subfamily KQT member 2 (O43526 whole entry): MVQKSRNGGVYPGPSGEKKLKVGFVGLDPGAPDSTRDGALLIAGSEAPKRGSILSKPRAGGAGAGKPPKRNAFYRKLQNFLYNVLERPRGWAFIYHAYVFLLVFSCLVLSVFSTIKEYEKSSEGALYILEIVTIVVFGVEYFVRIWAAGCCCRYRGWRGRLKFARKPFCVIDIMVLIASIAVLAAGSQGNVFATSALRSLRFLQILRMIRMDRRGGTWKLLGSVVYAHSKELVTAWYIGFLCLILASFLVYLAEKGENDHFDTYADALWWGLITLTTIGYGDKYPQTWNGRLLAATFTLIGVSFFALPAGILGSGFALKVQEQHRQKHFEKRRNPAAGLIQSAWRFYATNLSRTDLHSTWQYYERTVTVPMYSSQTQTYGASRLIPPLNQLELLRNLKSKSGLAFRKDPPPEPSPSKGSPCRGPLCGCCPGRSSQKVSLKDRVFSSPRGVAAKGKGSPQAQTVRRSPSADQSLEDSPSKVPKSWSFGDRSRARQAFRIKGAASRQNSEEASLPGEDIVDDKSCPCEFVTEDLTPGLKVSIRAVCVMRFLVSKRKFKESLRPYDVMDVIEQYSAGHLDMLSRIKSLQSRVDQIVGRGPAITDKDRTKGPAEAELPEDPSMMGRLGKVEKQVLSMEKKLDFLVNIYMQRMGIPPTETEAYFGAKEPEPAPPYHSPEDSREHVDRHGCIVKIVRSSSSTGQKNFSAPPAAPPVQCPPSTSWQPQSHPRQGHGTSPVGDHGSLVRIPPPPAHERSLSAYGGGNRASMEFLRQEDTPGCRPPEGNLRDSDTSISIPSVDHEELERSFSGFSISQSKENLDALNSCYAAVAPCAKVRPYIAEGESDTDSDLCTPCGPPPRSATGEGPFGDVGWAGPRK
Chain of Cannabinoid receptor 1 (Homo sapiens) (P21554 whole entry): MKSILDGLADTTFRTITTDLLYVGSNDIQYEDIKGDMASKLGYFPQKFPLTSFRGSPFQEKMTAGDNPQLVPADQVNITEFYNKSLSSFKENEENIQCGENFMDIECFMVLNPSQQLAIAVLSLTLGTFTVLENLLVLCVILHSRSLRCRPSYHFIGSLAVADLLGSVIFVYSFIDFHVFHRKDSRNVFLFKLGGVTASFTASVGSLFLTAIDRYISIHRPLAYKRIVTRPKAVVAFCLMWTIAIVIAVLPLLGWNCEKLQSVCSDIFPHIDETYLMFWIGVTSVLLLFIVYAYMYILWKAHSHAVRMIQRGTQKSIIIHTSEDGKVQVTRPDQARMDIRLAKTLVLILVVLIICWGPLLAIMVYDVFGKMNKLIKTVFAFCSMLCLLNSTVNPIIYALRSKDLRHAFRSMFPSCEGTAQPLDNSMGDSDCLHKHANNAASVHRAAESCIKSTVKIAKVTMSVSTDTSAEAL
Chain of Sodium-dependent dopamine transporter (Homo sapiens) (Q01959 whole entry): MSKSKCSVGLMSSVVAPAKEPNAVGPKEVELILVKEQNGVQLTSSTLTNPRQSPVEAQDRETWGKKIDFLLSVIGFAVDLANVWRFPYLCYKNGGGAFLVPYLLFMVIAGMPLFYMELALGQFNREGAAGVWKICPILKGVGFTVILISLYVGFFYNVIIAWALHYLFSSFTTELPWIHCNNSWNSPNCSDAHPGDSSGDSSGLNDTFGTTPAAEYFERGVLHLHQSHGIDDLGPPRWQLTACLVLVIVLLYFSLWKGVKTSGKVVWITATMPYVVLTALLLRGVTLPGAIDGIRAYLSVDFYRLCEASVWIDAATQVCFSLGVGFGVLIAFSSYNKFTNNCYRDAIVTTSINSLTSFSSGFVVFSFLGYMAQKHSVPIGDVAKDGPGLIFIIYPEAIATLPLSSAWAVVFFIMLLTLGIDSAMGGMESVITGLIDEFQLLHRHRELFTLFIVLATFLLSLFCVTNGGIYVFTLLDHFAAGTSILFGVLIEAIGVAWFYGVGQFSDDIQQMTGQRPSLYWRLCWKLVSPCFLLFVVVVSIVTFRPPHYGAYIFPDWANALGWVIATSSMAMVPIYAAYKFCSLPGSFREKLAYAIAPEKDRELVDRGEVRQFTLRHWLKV

## COc1ccc(-c2csc(NC(=O)[C@H]3CCCCN3S(=O)(=O)c3ccccc3)n2)cc1
[1]
  EC50: 1470 nM
[2]
  Emax: 359%

## COc1ccc(-c2csc(NC(=O)[C@H]3CCCCN3S(=O)(=O)c3ccc4c(c3)OCO4)n2)cc1
[1]
  EC50: 780 nM
[2]
  Emax: 178%

## O=C(Nc1nc(-c2ccc(OC(F)(F)F)cc2)cs1)[C@H]1CCCCN1S(=O)(=O)c1ccc(OC(F)(F)F)cc1
[3]
  CLint scaled: 7.9 mL/min/kg
[1]; human, cho, 0.05 h
  Activity: Not Active
[4]
  CLint scaled: 20.6 mL/min/kg

## COc1ccc(-c2csc(NC(=O)[C@H]3CCCCN3S(=O)(=O)c3ccc(C)cc3)n2)cc1
[5]
  EC50: > 30000 nM
[3]
  CLint scaled: 18 mL/min/kg
[6]
  inhibition: 97%
[7]
  Drug metabolism: Active
[8]
  inhibition: 73%
[9]
  Fu: 0.6%
[10]
  inhibition: 66%
[11]
  Drug metabolism: Active
[4]
  CLint scaled: 64.7 mL/min/kg
[12]
  Fu: 0.7%
[13]
  inhibition: 54%
[14]
  EC50: > 30000 nM
[15]
  Drug metabolism: Active
[16]
  Drug metabolism: Active

## COc1ccc(-c2csc(NC(=O)C3CCCCN3S(=O)(=O)c3ccccc3)n2)cc1 (racemic)
[1]
  EC50: 1690 nM
[2]
  Emax: 285%

## COc1ccc(-c2csc(NC(=O)[C@@H]3CCCCN3S(=O)(=O)c3ccccc3)n2)cc1
[1]
  EC50: > 30000 nM
